Columns and labels:
MC-38 = assay: Antitumor activity against the subcutaneously implanted C38 colon tumor in mice.; assay type: functional, Mus musculus; parameters: concentration or dose not given beside the values
Method in brief: (§1)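 Colon 38 fragments were implanted sc in BDF1 mice and grown to 4-8 mm diameter. Each mouse then got a single ip dose of the sodium salt in water, with light excluded. Doses rose in 1.5-fold steps up to 750 mg/kg or the maximum tolerated dose. Tumors were removed 24 h later, formalin-fixed, and sections were stained with hematoxylin/eosin. Necrosis was scored: ++ >90%, + 50-90%, − <50%. Groups of five mice, with 2-3 independent determinations per dose.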

Mus musculus [1] = assay: Minimum dose required when administered intraperitoneally in mice as the sodium salt in water in a single dose.; assay type: functional
Method in brief: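 The minimum dose giving the cited necrosis level in sc colon 38 tumors (4-8 mm) in BDF1 mice. It was taken from a full dose profile at 1.5-fold intervals, given as a single ip dose of the sodium salt in water. The ceiling was 750 mg/kg or the maximum tolerated dose, defined as the highest dose causing no deaths in 24 h. Tumor histology was read at 24 h.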

Mus musculus [2] = assay: Compound was evaluated in vivo, for antitumor activity, against the subcutaneously implanted C38 colon tumor in mice; 50-90%; assay type: functional; method in brief: as §1
Mus musculus [3] = assay: Compound was evaluated in vivo, for antitumor activity, against the subcutaneously implanted C38 colon tumor in mice; 50-90%

SMILES | Activity (MC-38) [%] | minimum dose giving tumor necrosis (Mus musculus [1]) [mg/kg] | Activity (Mus musculus [2]) [%] | Activity (Mus musculus [3]) [%]
O=C(O)Cc1cccc2c(=O)c3cccc(Cl)c3oc12 | 90 | 150 |  | 
O=C(O)Cc1cccc2c(=O)c3ccccc3oc12 | >90 | 220 |  | 
Cc1cccc2c(=O)c3cccc(CC(=O)O)c3oc12 | >90 | 30 |  | 
Cc1c(N(C)C)ccc2c(=O)c3cccc(CC(=O)O)c3oc12 |  | 45 |  | 
O=C(O)Cc1cccc2c(=O)c3ccc4c(c3oc12)CCC4 | >90 | 45 |  | 
Cc1cccc2c(=O)c3c(C)ccc(CC(=O)O)c3oc12 | >90 | 65 |  | 
Cc1c(Br)ccc2c(=O)c3cccc(CC(=O)O)c3oc12 | >90 | 45 |  | 
O=C(O)Cc1cccc2c(=O)c3ccc4ccccc4c3oc12 | >90 | 65 |  | 
Cc1cc(CC(=O)O)c2oc3c(C)cccc3c(=O)c2c1 | >90 | 220 |  | 
COc1ccc2c(=O)c3cccc(CC(=O)O)c3oc2c1C | >90 | 30 |  | 
Cc1c(Cl)ccc2c(=O)c3cccc(CC(=O)O)c3oc12 | >90 | 30 |  | 
O=C(O)Cc1cccc2c(=O)c3cc4ccccc4cc3oc12 |  | 330 | 50 | 
Cc1c(F)ccc2c(=O)c3cccc(CC(=O)O)c3oc12 | >90 | 45 |  | 
Cc1ccc2c(=O)c3cccc(CC(=O)O)c3oc2c1Cl | >90 | 100 |  | 
O=C(O)Cc1cccc2c(=O)c3ccc(Cl)c(Cl)c3oc12 |  | 100 |  | 50
Cc1ccc2c(=O)c3cccc(C)c3oc2c1CC(=O)O | >90 | 45 |  | 
O=C(O)Cc1cccc2c(=O)cc(-c3ccccc3)oc12 [MITOFLAXONE] | >90 | 330 |  | 
Cc1ccc2c(=O)c3cccc(CC(=O)O)c3oc2c1C [VADIMEZAN] | >90 | 30 |  | 
